Assay results from ChEMBL document CHEMBL1127299, “Inhibition of peptidylglycine alpha-amidating monooxygenase by N-substituted homocysteine analogs” (J Med Chem, 1994).
Non-standard residues stand in square brackets, D forms with d. Residues, ends and D or L forms follow the SMILES beside them. ξ: configuration not given here. *: point of attachment. Hydrocinnamoyl = O=C(CCc1ccccc1)*; hCys = N[C@@H](CCS)C(=O)O; Nle = CCCC[C@H](N)C(=O)O; Cbz = O=C(OCc1ccccc1)*; Boc = CC(C)(C)OC(=O)*; ξhCys = NC(CCS)C(=O)O; OBn = c1ccc(CO*)cc1

Assays:
[1] = target: T1, Peptidylglycine alpha-amidating monooxygenase (Rattus norvegicus, UniProt P14925); test: Inhibitory activity against peptidylglycine alpha-amidating monooxygenase (PAM) was determined; assay type: functional
T1 sequence (P14925 whole entry): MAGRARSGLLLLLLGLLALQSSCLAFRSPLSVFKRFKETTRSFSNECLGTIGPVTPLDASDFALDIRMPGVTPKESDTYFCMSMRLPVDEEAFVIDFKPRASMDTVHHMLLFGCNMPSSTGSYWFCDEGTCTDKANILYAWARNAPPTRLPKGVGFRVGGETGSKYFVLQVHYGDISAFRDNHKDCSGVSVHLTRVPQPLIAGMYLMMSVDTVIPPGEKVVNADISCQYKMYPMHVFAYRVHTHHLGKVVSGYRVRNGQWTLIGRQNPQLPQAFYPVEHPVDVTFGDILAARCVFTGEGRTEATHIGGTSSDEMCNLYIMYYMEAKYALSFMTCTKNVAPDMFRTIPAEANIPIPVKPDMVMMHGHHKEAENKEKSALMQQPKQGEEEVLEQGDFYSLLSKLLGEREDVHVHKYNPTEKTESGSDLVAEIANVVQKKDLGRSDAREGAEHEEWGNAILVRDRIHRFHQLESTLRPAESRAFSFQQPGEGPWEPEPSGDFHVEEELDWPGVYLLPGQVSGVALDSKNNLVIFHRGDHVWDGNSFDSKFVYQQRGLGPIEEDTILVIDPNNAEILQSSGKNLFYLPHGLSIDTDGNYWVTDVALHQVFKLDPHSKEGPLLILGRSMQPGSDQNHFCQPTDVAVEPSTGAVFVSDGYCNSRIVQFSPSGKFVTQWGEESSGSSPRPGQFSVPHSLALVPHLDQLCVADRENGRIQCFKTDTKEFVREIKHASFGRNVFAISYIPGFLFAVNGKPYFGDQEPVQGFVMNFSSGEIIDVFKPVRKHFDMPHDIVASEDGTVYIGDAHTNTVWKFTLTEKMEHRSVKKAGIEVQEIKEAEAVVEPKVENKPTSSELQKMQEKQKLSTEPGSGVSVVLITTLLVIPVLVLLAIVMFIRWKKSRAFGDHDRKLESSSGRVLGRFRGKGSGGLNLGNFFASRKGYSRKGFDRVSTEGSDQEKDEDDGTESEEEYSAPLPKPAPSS
In short: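 Partially purified PAM (DEAE cartridge, then Sephacryl 300 SF), 13.5 μU, preincubated with inhibitor 20 min at room temperature in 150 mM TES pH 7.0 with 0.001% Triton-100. Started with N-dansyl-D-Tyr-Phe-Gly (2.0 μM) plus ascorbate (3 mM), quenched with EDTA. Seven or more concentrations in duplicate, three runs; IC50 by least squares on log dose–response.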

[2] = target: T2, Peptidylglycine alpha-amidating monooxygenase (Rattus norvegicus) (UniProt P14925); test: (§1) Inhibition of PAM on Substance P biosynthesis in the dorsal root ganglion (DRG) cell culture assay; assay type: functional, tissue-based; set-up: concentration or dose not given beside the values; conditions: concentration not given here
T2 sequence (whole entry): T1 sequence (P14925 whole entry)
In short: (§2)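 Rat primary dorsal root ganglion neurons cultured without ascorbate for six days. On day 6 inhibitor added (10 μM), then ascorbate 500 μM 12 h later, incubated overnight. SP measured by RIA with an antibody selective for SP over SP-Gly. SP-Gly found by treating a duplicate sample with 3.5 μg PAM and taking the difference in SP; percent inhibition.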

[3] = target: T2, Peptidylglycine alpha-amidating monooxygenase (Rattus norvegicus); test: as §1; assay type: functional, tissue-based; conditions: concentration not given here; in short: as §2

Row | IC50 [1] [nM] | inhibition [2] [%] | inhibition [3] [%] | Compound
1 | 14 | 22 | – | O=C(COc1ccccc1)N[C@@H](Cc1ccccc1)C(=O)NC(CCS)C(=O)O (stereo partly specified)
2 | > 10000 | – | – | O=C(CCc1ccccc1)N[C@@H](Cc1ccccc1)C(=O)NC(CCS)C(=O)OCc1ccccc1 (stereo partly specified) (Hydrocinnamoyl-Phe-[ξhCys]-OBn)
3 | 8 | 42 | – | O=C(N[C@@H](Cc1ccccc1)C(=O)NC(CCS)C(=O)O)c1cc2ccccc2[nH]1 (stereo partly specified)
4 | > 10000 | – | – | C[C@H](NC(=O)[C@H](Cc1ccccc1)NC(=O)[C@@H](Cc1ccc(O)cc1)NC(=O)OC(C)(C)C)C(=O)O
5 | > 10000 | – | – | O=C(O)C[C@H](NC(=O)[C@H](Cc1ccccc1)NC(=O)CCc1ccccc1)C(=O)O (Hydrocinnamoyl-Phe-Asp-OH)
6 | 10 | 67 | – | O=C(N[C@@H](Cc1ccccc1)C(=O)NC(CCS)C(=O)O)c1ccc2ccccc2c1 (stereo partly specified)
7 | 4000 | – | – | CC(C)(C)OC(=O)N[C@H](Cc1ccc(O)cc1)C(=O)N[C@@H](Cc1ccccc1)C(=O)NCC(=O)O
8 | 53 | – | – | CC(C)(C)OC(=O)N[C@@H](Cc1ccccc1)C(=O)N[C@@H](CCS)C(=O)O (Boc-Phe-[hCys]-OH)
9 | 160 | – | – | CC(C)[C@H](NC(=O)CCc1ccccc1)C(=O)NC(CCS)C(=O)O (stereo partly specified) (Hydrocinnamoyl-Val-[ξhCys]-OH)
10 | 330 | – | – | O=C(CCc1ccccc1)N[C@@H](Cc1ccccc1)C(=O)N[C@@H](CS)C(=O)O (Hydrocinnamoyl-Phe-Cys-OH)
11 | 18 | – | – | CSCC[C@H](NC(=O)CCc1ccccc1)C(=O)NC(CCS)C(=O)O (stereo partly specified)
12 | 39 | 34 | – | CC(C)(C)OC(=O)N[C@H](Cc1ccccc1)C(=O)N[C@@H](Cc1ccccc1)C(=O)N[C@@H](CCS)C(=O)O
13 | 10 | 25 | – | O=C(CCc1ccccc1)N[C@@H](Cc1ccccc1)C(=O)N[C@@H](CCS)C(=O)O
14 | 3500 | – | – | O=C(O)CNC(=O)[C@H](Cc1ccccc1)NC(=O)[C@@H](Cc1ccc(O)cc1)NC(=O)OCc1ccccc1
15 | 340 | – | – | CC(C)(C)OC(=O)N[C@H](Cc1ccc(O)cc1)C(=O)N[C@@H](Cc1ccccc1)C(=O)N[C@@H](CS)C(=O)O
16 | 18 | 40 | – | O=C(N[C@@H](Cc1ccccc1)C(=O)N[C@@H](CCS)C(=O)O)OCc1ccccc1 (Cbz-Phe-[hCys]-OH)
17 | 29 | 10 | – | CCC(C)CC(=O)N[C@@H](Cc1ccccc1)C(=O)N[C@@H](CCS)C(=O)O (stereo partly specified)
18 | 300 | – | – | CC(C)C[C@H](NC(=O)CCc1ccccc1)C(=O)NC(CCS)C(=O)O (stereo partly specified) (Hydrocinnamoyl-Leu-[ξhCys]-OH)
19 | 15 | 28 | – | O=C(CCc1ccccc1)N[C@@H](Cc1ccccc1)C(=O)NC(CCS)C(=O)O (stereo partly specified)
20 | > 10000 | – | – | O=C(O)CC[C@H](NC(=O)[C@H](Cc1ccccc1)NC(=O)CCc1ccccc1)C(=O)O (Hydrocinnamoyl-Phe-Glu-OH)
21 | 55 | 37 | – | O=C(CCc1ccc(Cl)c(Cl)c1)N[C@@H](Cc1ccccc1)C(=O)NC(CCS)C(=O)O (stereo partly specified)
22 | 7500 | – | – | O=C(CCc1ccccc1)NC(CCS)C(=O)O (stereo unspecified)
23 | 1600 | – | – | O=C(CCc1ccccc1)N[C@@H](Cc1ccccc1)C(=O)NCCCS
24 | 23 | – | 7 | CCCC[C@H](NC(=O)CCc1ccccc1)C(=O)NC(CCS)C(=O)O (stereo partly specified) (Hydrocinnamoyl-[Nle]-[ξhCys]-OH)
25 | 4200 | – | – | CN(C)c1cccc2c(S(=O)(=O)N[C@H](Cc3ccc(O)cc3)C(=O)N[C@@H](Cc3ccccc3)C(=O)NCC(=O)O)cccc12
26 | > 10000 | – | – | NC(=O)C[C@H](NC(=O)[C@H](Cc1ccccc1)NC(=O)CCc1ccccc1)C(=O)O (Hydrocinnamoyl-Phe-Asn-OH)
27 | > 10000 | – | – | CC(C)(C)OC(=O)N[C@H](Cc1ccc(O)cc1)C(=O)N[C@@H](Cc1ccccc1)C(=O)N[C@@H](CO)C(=O)O
28 | 610 | – | – | O=C(CCc1ccccc1)N[C@@H](Cc1ccccc1)C(=O)N[C@H](CCS)C(=O)O
29 | > 10000 | 37 | – | O=C(CCc1ccccc1)N[C@@H](Cc1ccccc1)C(=O)NC1CCSC1=O (stereo partly specified)

Row | Compound | IC50 [1] [nM] | inhibition [2] [%] | inhibition [3] [%]
30 | N[C@H](Cc1ccc(O)cc1)C(=O)N[C@@H](Cc1ccccc1)C(=O)NCC(=O)O | > 10000 | – | –
